Rows were chosen to be rich in hits. Some 3.6% of all compounds tested hit in one or more screens of this group.
EBNA-1 inh: blocks EBNA-1 binding to DNA; EBNA-1 DNA binding, fluorescence polarization; inhibition, % at 14.8 µM; 300,000 compounds, 0.34% hits; AID 1950; in the data active = inhibition above about 28%
GRIN3A LBD mod: modulators (binders) of human NR3A ligand-binding domain | NR3A LBD differential scanning fluorimetry, Tm shift; 0% = protein alone, 100% = glycine-bound protein | AID 1259313 | Tm shift relative to glycine control, % at 25 µM | 340,000 compounds, 2.5% hits;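 active = melting temperature shift of at least 10% of the positive control shift, at one fixed dose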
HCV NS3 hel inh: blocks Hepatitis C virus NS3 helicase unwinding | NS3 helicase DNA unwinding, Cy5 molecular beacon fluorescence | inhibition, % at 10.9 µM | 290,000 compounds, 0.56% hits | AID 1800;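 active = inhibition above the mean of all tested compounds plus 3 SD, set per campaign, cut at about 35% in these data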;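 note: 0% = DMSO wells and 100% = thioflavine S control wells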
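Control set: DMSO versus 110 µM thioflavine S; Material: NS3 helicase fragment of HCV; Measured by: Cy5 fluorescence at 0 and 60 min, beacon hairpin quenching; Read-out basis: percent inhibition from t60/t0 fluorescence ratio; Times: reaction time 60 min, 25 °C; Repeats: single replicate; Compound dosing: single dose, 10.9 µM nominal final, DMSO 0.8% final.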
DNA FID counter: counter-screen for HCV NS3 helicase inhibitors: DNA intercalator displacement. DNA fluorescent intercalator displacement, fluorescence. inhibition, % at 7.9 µM. 290,000 compounds, 0.17% hits. AID 1845; in the data active = inhibition above about 37%;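 note: 0% = vehicle and 100% = reference compound; higher means more ethidium bromide displaced from hairpin DNA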
FGF22 binding: FGF22 (human) thermal shift binding; recombinant FGF22 thermal shift, SYPRO orange fluorescence; percent of sucrose octasulfate shift, DMSO zero; activity (Tm shift, normalised), % at 9.99 µM; 340,000 compounds, 1.5% hits; Q9HCT0; AID 651658;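 active = mean Tm shift, scaled 0 neutral to 100 positive control, at about 1.3% or above, every replicate too, limit read from the data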
Target sequence (Q9HCT0 whole entry, looked up): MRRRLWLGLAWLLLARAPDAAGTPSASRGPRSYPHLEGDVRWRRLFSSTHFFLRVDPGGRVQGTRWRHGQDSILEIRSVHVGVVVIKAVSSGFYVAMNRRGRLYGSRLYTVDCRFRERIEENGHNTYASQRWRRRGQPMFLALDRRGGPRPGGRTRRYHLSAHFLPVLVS
ZTA DNA inh: blocks Epstein-Barr virus ZTA, an EBNA-1 counter-screen; P03206; ZTA-DNA binding, fluorescence polarization; inhibition, % at 11 µM; 320,000 compounds, 0.15% hits; AID 2234; in the data active = inhibition above about 33%
Target sequence (P03206 whole entry, looked up): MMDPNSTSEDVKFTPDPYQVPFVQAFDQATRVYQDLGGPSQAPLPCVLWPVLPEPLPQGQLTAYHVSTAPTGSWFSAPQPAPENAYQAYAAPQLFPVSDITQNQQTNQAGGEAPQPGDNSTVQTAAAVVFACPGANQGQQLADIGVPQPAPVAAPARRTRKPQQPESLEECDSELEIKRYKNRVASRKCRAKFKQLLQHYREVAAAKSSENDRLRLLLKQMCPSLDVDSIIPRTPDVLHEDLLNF
The depositor's hits bear a star; x = no result given; ! = repeats disagree.

SMILES	EBNA-1 inh	GRIN3A LBD mod	HCV NS3 hel inh	DNA FID counter	FGF22 binding	ZTA DNA inh
C[C@@H]1CN([C@@H](C)CO)C(=O)Cc2cc(NS(=O)(=O)c3cn(C)cn3)ccc2O[C@@H]1CN(C)C(=O)NC1CCCCC1	x	x	x	x	0.0	x
CC(=O)Nc1ccc(OCc2cccc([N+](=O)[O-])c2)cc1	-5.3	-1.3	-8.8	-1.4	-0.1	-2.1
Cc1ccc(C)c(N2CCN(C(=O)CCc3nc(-c4cccc(F)c4)no3)CC2)c1	x	19.5*	x	x	0.4	x
CCOc1ccccc1NC(=O)C(OC(=O)c1ccc(O)cc1)c1ccccc1 (configuration not stated)	11.4	25.9*	-4.4	-13.3	0.5	11.6
CCOC(=O)CC(NC(=O)c1cccc2c1C(=O)N(Cc1cccnc1)C2)c1ccc(OCC)c(OC)c1 (configuration not stated)	-7.7	-21.9	9.1	-34.1	43.1*	-14.2
COc1cccc(Oc2coc3cc(OC(=O)N4CCOCC4)ccc3c2=O)c1	7.7	10.2*	0.8	-25.9	0.1	5.9
COc1ccccc1Nc1nc(-c2ccc([N+](=O)[O-])cc2)nc2ccccc12	4.7	39.4*	7.7	1.4	x	-10.6
O=C(OCc1cn([C@@H]2C[C@H](c3ccccc3)N(Cc3cccs3)C[C@H]2O)nn1)c1ccccc1	x	x	x	x	43.6*	x
CN(C)CCCN(C(=O)c1ccc(S(=O)(=O)N2CCCCCC2)cc1)c1nc2cc3c(cc2s1)OCO3	x	x	x	x	-0.1	x
N#C[C@@H]1[C@H](c2ccccc2-c2ccccc2)[C@H](CO)N1C(=O)NC1CCCC1	x	x	x	x	-0.1	x
COc1ccc(-n2c(CNC(=O)COc3ccc(Cl)cc3)n[nH]c2=S)cc1	3.0	1.3	2.1	-18.1	-0.2	-20.4
COc1ccc(NC(=O)COc2cc(C)cc(C)c2)cc1S(=O)(=O)N1CCCCC1	-0.3	23.5*	x	x	0.0	-2.7
C[C@@H]1CN([C@H](C)CO)C(=O)c2cc(C3=CCCC3)cnc2O[C@@H]1CN(C)Cc1cccc(F)c1	x	x	x	x	-0.2	x
Cn1c(N)c(N2CCCCC2)c(=O)n(CC(=O)Nc2cccc(C#N)c2)c1=O	x	1.1	x	x	43.0*	x
COc1cc(NC(=S)NC(C)=O)ccc1NC(=O)C(C)C	0.6	11.2*	0.5	-0.2	x	9.3
O=C(COc1ccc(Br)cc1)N1CCc2ccccc21	-2.9	12.5*	-5.2	-8.2	0.0	-11.5
COc1cc(/C=C(\C#N)c2ccccn2)ccc1OCc1ccc(Cl)cc1	-3.0	13.6*	-9.0	-8.7	x	16.7
CN1[C@@H]2Cn3c(ccc(-c4ccncc4)c3=O)[C@H]1[C@@H](C(=O)Nc1nccs1)[C@@H]2CO	x	x	x	x	0.1	x
COc1ccc(S(=O)(=O)Nc2cccc3c2O[C@H](CN(C)S(=O)(=O)c2ccc(C)cc2)[C@H](C)CN([C@H](C)CO)C3=O)cc1	x	x	x	x	0.0	x
Cc1ccc(C(=O)CC(=O)c2cc(Cl)ccc2O)cc1	-9.8	10.6*	3.4	-6.1	x	6.0
COCC(=O)N(C)C[C@H]1Oc2ncc(C#Cc3cccnc3)cc2C(=O)N([C@H](C)CO)C[C@H]1C	x	x	x	x	0.0	x
CCOC(=O)c1nnc(-c2ccccc2)nc1N1CC(C)OC(C)C1 (configuration not stated)	5.2	-2.5	5.1	-7.0	-0.4	-24.9
COc1ccc(Cc2nc3c([nH]2)c(=O)n(C)c(=O)n3C)cc1OC	x	-0.8	x	x	43.5*	x
Cn1c(SCC(=O)NC2CCCCC2)nnc1-c1cccnc1	1.9	-1.6	15.2	-4.3	0.1	-3.1
COc1ccc(Cl)cc1-c1cc(C(=O)Nc2ccccc2)[nH]n1	x	x	x	x	-0.1	x
SMILES	EBNA-1 inh	GRIN3A LBD mod	HCV NS3 hel inh	DNA FID counter	FGF22 binding	ZTA DNA inh
Nc1nonc1-n1nnc(C(=O)N/N=C/c2ccccc2)c1CSc1ccc(Cl)cc1	5.9	29.7*	-5.6	-8.0	x	-4.6
CS(=O)(=O)c1ccc(C(=O)Nc2cccc(-c3nc4ccccc4[nH]3)c2)cc1	6.5	12.9*	-0.9	-12.9	0.0	2.7
CN(C)C(=O)C[C@@H]1C[C@H]2c3cc(NC(=O)NC4CCCCC4)ccc3O[C@H]2[C@@H](CO)O1	x	x	x	x	0.0	x
O=C(Nc1cccnc1)c1noc2c1CCCC2	3.1	11.1*	0.0	-0.8	x	13.5
CO[C@@H]1CN(C)C(=O)c2ccc(NS(C)(=O)=O)cc2OC[C@@H](C)N(C(=O)NC(C)C)C[C@H]1C	x	x	x	x	0.0	x
Cc1cccc(NC(=O)c2cc(-c3cc(Cl)ccc3O)n[nH]2)c1	5.6	36.0*	-3.6	-2.5	x	0.9
Clc1ccc2scc(CN3CCCCC3)c2c1	7.7	16.4*	-12.1	-3.5	x	-0.9
Cc1cccc(N/C(N)=N/c2nc(C)cc(=O)[nH]2)c1	-22.9	-0.2	1.7	-2.3	43.0*	-25.0
COc1ccc(-c2c(C)cc3oc(=O)cc(-c4ccccc4)c3c2C)cc1	x	15.4*	x	x	0.0	x
CCCN(C)C[C@H]1OCCCC[C@@H](C)Oc2ccc(NC(=O)Nc3ccccc3)cc2C(=O)N([C@@H](C)CO)C[C@H]1C	x	x	x	x	-0.8	x
CC1CC(C)CN(C(=O)CNC(=O)c2ccc3ccccc3c2)C1 (configuration not stated)	-7.2	91.7*	-2.7	-29.1	0.0	-5.0
O=C(Nc1nc2ccccc2s1)c1ccc(F)cc1	-3.5	0.2	-0.3	-0.9	0.4	-4.1
CC(=O)c1ccc(-n2nnnc2SCC(=O)Nc2sc(C)c(C)c2C#N)cc1	7.8	-0.3	4.0	-2.2	43.9*	-14.4
C=CCn1c(=NC(=O)c2sc3ccccc3c2Cl)sc2cc(S(N)(=O)=O)ccc21	31.0*	15.5*	-8.3	-10.8	x	5.2
O=C(NCCCn1ccnc1)/C(=C/c1ccco1)NC(=O)c1cccs1	9.6	-1.0	5.3	0.9	1.4*	7.6
COc1cc(/C=C2/SC(=S)N(CC(=O)NC(C)(C)C)C2=O)cc(OC)c1OC	-17.7	-11.1	10.7	-13.0	x	-11.4
Cc1cc(C)n(/C(=C\N(C)C)C(=O)c2cccc([N+](=O)[O-])c2)n1	6.8	0.4	9.2	-7.9	-0.3	-0.8
Cc1cc(NC(=O)Nc2cccc(Cl)c2)n(-c2ccccc2)n1	-1.1	-4.7	-5.1	-4.7	0.0	-10.5
CO[C@@H](CN(C)C(=O)c1ccccc1F)[C@@H](C)CN([C@@H](C)CO)S(=O)(=O)c1ccc(C)cc1	x	x	x	x	-0.1	x
C[C@H]1CN([C@@H](C)CO)C(=O)c2cc(NC(=O)Nc3ccc(F)cc3)ccc2O[C@H]1CN(C)S(=O)(=O)c1cn(C)cn1	x	x	x	x	-0.9	x
CCCCCSc1nc(N2CCOCC2)c2c(c1C#N)CC(C)(C)OC2	-9.9	23.2*	-2.5	3.7	x	2.3
N/C(=N\OC(=O)c1ccc2ccccc2c1)c1ccc(Br)cc1	0.5	23.8*	3.3	-1.8	-0.1	-4.7
CO[C@@H]1CN(C)C(=O)c2ccc(NC(=O)C3CC3)cc2OC[C@@H](C)N(C(=O)c2ccncc2)C[C@@H]1C	x	x	x	x	0.0	x
Cc1[nH][nH]c(=O)c1/C=N/N1CCOCC1	-1.2	-1.4	-2.5	0.2	42.9*	-2.1
